Bioassay records as filed in PubChem BioAssay.
An excerpt weighted towards active compounds, which were near 2.9% of everything screened.
Apaf-1 inh: inhibitors of human Apaf-1 apoptosome, primary screen, biochemical, DEVD-Rh110 fluorescence, uHTS; inhibition, % at 20 µM; Apoptotic protease-activating factor 1 (Homo sapiens), O14727; 0.71% of 330,000 active; reconstituted apoptosome caspase-3 activity; AID 489030, 2010; active = inhibition of at least 40% at 20 µM
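Material: reconstituted apoptosome with Apaf-1, cytochrome c, caspase-9, procaspase-3, dATP. Technique: Rh110 fluorescence intensity. Buffer or medium: pH 7.5 Hepes buffer with CHAPS, BSA, DTT. Times: 30 min plus 50 min, RT.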
PfM18AAP inh: PfM18AAP inhibitors, malaria aminopeptidase, primary screen, biochemical, QFRET, recombinant enzyme; H-Glu-NHMec fluorogenic cleavage; M18 aspartyl aminopeptidase (Plasmodium falciparum 3D7); inhibition, % at 7.35 µM; 1.2% of 290,000 active; AID 1822, 2009;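 active = inhibition above the campaign mean inhibition over all tested compounds plus 3 SD, cut at about 28% in these data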
PfG6PD inh: PfG6PD enzyme inhibitors, primary screen, biochemical, fluorescence intensity, uHTS; PfGluPho enzyme, NADPH resazurin-diaphorase fluorescence; inhibition, % at 20 µM; 0.78% of 350,000 active;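 active = inhibition reaching at least a set limit at 20 µM in the primary screen, cut at about 59% in these data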
UBC13 polyUb: UBC13 polyubiquitin chain formation inhibitors, primary screen, biochemical, TR-FRET, uHTS | 0.47% of 330,000 active | inhibition, % at 20 µM | AID 485273, 2010 | Ubiquitin-conjugating enzyme E2 N (Homo sapiens), P61088; in the data active = inhibition above about 45%, passing the limit was not always enough
Target sequence (P61088 whole entry, looked up): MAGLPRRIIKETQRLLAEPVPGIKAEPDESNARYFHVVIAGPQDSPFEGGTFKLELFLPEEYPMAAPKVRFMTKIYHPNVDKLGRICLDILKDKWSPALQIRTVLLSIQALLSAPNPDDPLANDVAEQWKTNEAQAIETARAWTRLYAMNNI
EBNA-1 inh: EBNA-1 DNA-binding inhibitors, primary screen, biochemical, fluorescence polarization; inhibition, % at 14.8 µM; 0.34% of 300,000 active; AID 1950, 2009; in the data active = inhibition above about 28%
ZTA DNA inh: blocks Epstein-Barr virus ZTA, an EBNA-1 counter-screen; P03206; 0.15% of 320,000 active; ZTA-DNA binding, fluorescence polarization; inhibition, % at 11 µM; in the data active = inhibition above about 33%
Target sequence (P03206 whole entry, looked up): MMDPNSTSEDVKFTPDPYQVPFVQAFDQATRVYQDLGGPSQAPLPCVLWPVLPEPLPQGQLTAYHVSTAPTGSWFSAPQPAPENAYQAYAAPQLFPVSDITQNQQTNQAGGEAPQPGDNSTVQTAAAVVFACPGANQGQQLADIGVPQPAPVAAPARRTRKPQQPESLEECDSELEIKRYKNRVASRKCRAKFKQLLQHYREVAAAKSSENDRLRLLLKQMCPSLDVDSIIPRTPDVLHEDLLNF
Large screens that a line does not name were inactive.

CN(C)/C=C(\C#N)C(=O)N/N=C(\CC(=O)C(F)(F)F)c1ccco1	PfM18AAP inh 30
CCOc1ccccc1C(=O)Nc1nn[nH]n1	none
CCCC(=O)N(c1ccc2oc(C)c(C(C)=O)c2c1)S(=O)(=O)c1ccc(C(=O)O)cc1	none
CCOC(=O)C1=C(CS(=O)(=O)c2ccc(F)c(C)c2)NC(=O)NC1c1ccc(O)c(O)c1 (stereo unspecified)	PfM18AAP inh 75
Cc1ccc(-n2c(Cc3cccn3C)nnc2SCC(=O)NCc2ccc3c(c2)OCO3)cc1	PfM18AAP inh 30.3
Cc1ccc(NC2=C(Cl)C(=O)c3ccccc3C2=O)cc1	none (no result: Apaf-1 inh, UBC13 polyUb)
CCOC(=O)c1c(NC(=O)CSc2ncn[nH]2)sc(C(=O)NC)c1C	none
O=C(NCc1ccccn1)c1cc2n(n1)C(C(F)(F)F)CC(c1ccco1)N2 (stereo unspecified)	PfM18AAP inh 31
CC1(C)C(=O)Nc2ccccc2N1C(=O)COC(=O)Cc1ccc(Cl)c(Cl)c1	none (no result: PfM18AAP inh, EBNA-1 inh, ZTA DNA inh)
CCN(CC)CCNC(=O)c1ccc2c(c1NCCO)C(=O)c1ccccc1C2=O	Apaf-1 inh 54.1
Cc1[nH]n(-c2ccccc2)c(=S)c1C=Nc1ccc([N+](=O)[O-])cc1	PfM18AAP inh 51, PfG6PD inh 98 (no result: Apaf-1 inh, UBC13 polyUb)
COC(=O)c1c(NC(=O)CCC(=O)O)sc(Cc2ccccc2)c1C	none
CCOC(=O)C(C)N1c2cccc3cccc(c23)S1(=O)=O (stereo unspecified)	none (no result: Apaf-1 inh, PfM18AAP inh, UBC13 polyUb, EBNA-1 inh, ZTA DNA inh)
CCCN1C(=O)/C(=C/c2c(N3CCNC(=O)C3CC(=O)OCC)nc3c(C)cccn3c2=O)SC1=S (stereo unspecified)	PfG6PD inh 60
CC(=O)Nc1nc(=O)c2ccccc2s1	PfM18AAP inh 30
COc1ccc(/C=N/n2c(COc3ccccc3)n[nH]c2=S)cc1OC	PfM18AAP inh 30
CC(C)(C)c1ccc(C(=O)NNC(=O)c2ccc(Cl)cc2)cc1	none
O=[N+]([O-])c1cccc(/C=N\N=C2c3ccccc3-c3ccccc32)c1O	none
C=C1C(=O)C=C2CN(C(=O)c3ccccc3)[C@@](Cc3ccc(F)cc3)(C(=O)OC)[C@@H]12	PfG6PD inh 72
COc1ccc2[nH]c3c4c(ccc3c2c1)C(=O)C=CC4=O	Apaf-1 inh 45.2, PfG6PD inh 90.4 (no result: EBNA-1 inh, ZTA DNA inh)
O=C(CSc1nc2ccccc2n1S(=O)(=O)c1ccccc1)N1CCCC1	none
CCOCCOC(=O)c1ccc(NC(=O)c2cc3ccccc3o2)cc1	none (no result: Apaf-1 inh, PfM18AAP inh, UBC13 polyUb, EBNA-1 inh, ZTA DNA inh)
O=C(NCCCO)Nc1ccc2nc(-c3ccco3)c(-c3ccco3)nc2c1	Apaf-1 inh 57, ZTA DNA inh 58 (no result: PfG6PD inh)
CCCCCCNC(=O)N[C@H](C(=O)NCCC[C@H]1CN2C(=NC[C@H]2C)N1CCC(c1ccccc1)c1ccccc1)C(C)O (stereo partly specified)	UBC13 polyUb 49 (no result: PfM18AAP inh, PfG6PD inh)
O=C(Cc1ccc(Cl)cc1Cl)OCC(=O)N1CCCCC1	none
Cc1cc(/C=N/NC(=O)c2cc3ccccc3o2)c(C)n1C	PfM18AAP inh 30
Oc1ccc(/C=N/N=C/c2ccc(O)cc2)cc1	none
COc1ccc(CC(=O)NC(=S)NNC(=O)COc2c(C)cccc2C)cc1	PfM18AAP inh 47
C#CCOCCOCCOCCNc1nc(N2CCN(C(=O)[C@H](Cc3ccc(O)cc3)n3cc([C@@H](N)CC(C)C)nn3)CC2)nc(N2CCN(C(=O)[C@H](Cc3ccc(O)cc3)n3cc([C@@H](N)CC(C)C)nn3)CC2)n1	UBC13 polyUb 63 (no result: PfG6PD inh)
COc1ccc(Cn2c(SCc3ccccc3C)nc3cc(OC)c(OC)cc3c2=N)cc1	Apaf-1 inh 70 (no result: PfG6PD inh)
CCC1=NN2C(=N)/C(=C\c3ccc(SCc4ccco4)o3)C(=O)N=C2S1	PfM18AAP inh 29.5
CCOC(=O)c1ccc(S(=O)(=O)Nc2ccc(N3CCOCC3)cc2)cc1	none
CCOc1ccc(NC(=O)CN(C)C(=O)c2ccc(COc3ccccc3)o2)cc1OCC	none (no result: PfM18AAP inh)
CC1Sc2ccc(S(=O)(=O)N(C)Cc3ccccc3)cc2NC1=O (stereo unspecified)	none
Cc1occc1C(=O)Nc1sc2c(c1C(N)=O)CCCCC2	PfM18AAP inh 29
Cc1ccc(-c2csc3nc4c5ccccc5c(NCCCN5CCOCC5)nn4c(=O)c23)cc1	UBC13 polyUb 55.5 (no result: PfG6PD inh)
O=[N+]([O-])c1cccc(-c2n[nH]c(=S)n2Cc2ccccc2)c1	PfM18AAP inh 29
COc1cccc(CNc2ccc(N3CCCCC3)cc2)c1OC	none
CCN(CC)c1ccc(-n2c(C)c(C(C)=O)c(C(C)=O)c2C)cc1	PfM18AAP inh 28
C=CCn1c(=NC(=O)c2sc3ccccc3c2Cl)sc2cc(S(N)(=O)=O)ccc21	EBNA-1 inh 31.0
N#C/C(=C\c1cccc(Br)c1)C(=O)N1CCCCC1	PfM18AAP inh 29.7
Cc1nc(N2CCN(c3ccccn3)CC2)c2c(C)c(C(=O)N3CCN(c4ccccc4F)CC3)sc2n1	none (no result: Apaf-1 inh, UBC13 polyUb)
CCN(CC)C(=O)C1=C(C)N(CCCN2CCCC2=O)C(=O)C(CC(=O)NC2CCCC2)C1 (stereo unspecified)	none (no result: Apaf-1 inh, PfM18AAP inh, UBC13 polyUb, EBNA-1 inh, ZTA DNA inh)
Cc1ccc(NC2=CC(=O)C(=O)c3ccccc32)cc1	Apaf-1 inh 87
O=C(COc1ccc(Br)cc1)N/N=C1\SCC(=O)N1c1ccc(F)cc1	none
CSc1nsc(SCC(=O)Nc2nc3ccc(C)cc3s2)n1	EBNA-1 inh 32.3
COc1ccc(-c2cc(C(=O)N3CCN(c4ccccc4O)CC3)c3ccccc3n2)cc1OC	PfM18AAP inh 31
CCOc1cc(/C=C2\COc3ccccc3C2=O)cc(Br)c1OCC(=O)N(C)C	none
CCSc1nnc(C)c(=O)n1COC(=O)c1ccc(S(=O)(=O)N2CCCC2)cc1	none
O=C(CCC1CCCN(c2ncccn2)C1)NCc1ccccc1F (stereo unspecified)	PfM18AAP inh 31.6
CCN1/C(=C/c2ccc3ccccc3[n+]2CCCS(=O)(=O)[O-])C=Cc2cc(C)ccc21	none (no result: Apaf-1 inh, UBC13 polyUb, EBNA-1 inh, ZTA DNA inh)
Cc1ccc(C(=O)/C=C/c2ccc(-c3ccc(C)cc3)o2)cc1	none
c1ccc(-c2sc3ccccc3c2-c2ccc(OCCN3CCCC3)cc2)cc1	Apaf-1 inh 78, UBC13 polyUb 82 (no result: PfM18AAP inh, EBNA-1 inh, ZTA DNA inh)
Nc1c(S(=O)(=O)c2cccs2)c2nc3ccccc3nc2n1CCc1ccccc1	Apaf-1 inh 71 (no result: PfG6PD inh)
O=C1c2ccccc2-c2onc3ccc(N4CCCC4)c1c23	none (no result: Apaf-1 inh, UBC13 polyUb, EBNA-1 inh, ZTA DNA inh)
COc1ccc(S(=O)(=O)Nc2cccc3c2O[C@H](CN(C)Cc2ccccc2)[C@@H](C)CN([C@H](C)CO)C3=O)cc1	Apaf-1 inh 53 (no result: PfM18AAP inh, EBNA-1 inh, ZTA DNA inh)
